Tests used:
Format in all cases: functional
[1] = system: Rattus norvegicus; assay: Antiinflammatory activity in Wistar rat assessed as inhibition of carrageenan-induced paw edema at 100 mg/kg, after 2 hrs
How it was run: (§1)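 Male Wistar rats (170 ± 20 g) dosed orally: test agents at 100 mg/kg, reference at 10 mg/kg. One hour later, 0.1 ml of 1% carrageenan injected subplantar into the right hind paw.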

[2] = system: Rattus norvegicus; assay: Antiinflammatory activity in Wistar rat assessed as inhibition of carrageenan-induced paw edema at 100 mg/kg, after 6 hrs; how it was run: as §1
[3] = system: Mus musculus; assay: Analgesic activity in Swiss Albino mouse assessed as number of acetic acid-induced writhing at 100 mg/kg, po after 1 hr relative to control
How it was run: (§2)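 Mice dosed orally; one hour later injected i.p. with 1% v/v acetic acid at 0.1 ml/10 g. Writhings counted over 15 min, starting five minutes after injection. Means ± SEM, n = 6; p < 0.05 versus control group.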

[4] = system: Rattus norvegicus; assay: Antiinflammatory activity in Wistar rat assessed as inhibition of carrageenan-induced paw edema at 100 mg/kg, after 24 hrs; how it was run: as §1
[5] = system: Rattus norvegicus; assay: Antiinflammatory activity in Wistar rat assessed as inhibition of carrageenan-induced paw edema at 100 mg/kg, after 4 hrs; how it was run: as §1
[6] = system: Rattus norvegicus; assay: Antiinflammatory activity in Wistar rat assessed as inhibition of carrageenan-induced paw edema at 100 mg/kg, after 3 hrs; how it was run: as §1
[7] = system: Rattus norvegicus; assay: Antiinflammatory activity in Wistar rat assessed as inhibition of carrageenan-induced paw edema at 100 mg/kg, after 1 hr; how it was run: as §1
[8] = system: Mus musculus; assay: Analgesic activity in Swiss Albino mouse assessed as inhibition of acetic acid-induced writhing responses at 100 mg/kg, po after 1 hr; how it was run: as §2

## COc1cc2c(cc1OC)C(CC(=O)Nc1ccccn1)CC2 (centres undefined)
[1]
  inhibition in vivo at 100 mg/kg: 32%
[2]
  inhibition in vivo at 100 mg/kg: 29.6%
[3]
  Activity: 18
[4]
  inhibition in vivo at 100 mg/kg: 33.3%
[5]
  inhibition in vivo at 100 mg/kg: 29.7%
[6]
  inhibition in vivo at 100 mg/kg: 30.4%
[7]
  inhibition in vivo at 100 mg/kg: 25%
[8]
  inhibition in vivo at 100 mg/kg: 48%

## COc1cc2c(cc1OC)C(CC(=O)Nc1cccnc1)CC2 (centres undefined)
[1]
  inhibition in vivo at 100 mg/kg: 30%
[2]
  inhibition in vivo at 100 mg/kg: 35.2%
[3]
  Activity: 10.17
[4]
  inhibition in vivo at 100 mg/kg: 36.7%
[5]
  inhibition in vivo at 100 mg/kg: 34.4%
[6]
  inhibition in vivo at 100 mg/kg: 33.3%
[7]
  inhibition in vivo at 100 mg/kg: 25%
[8]
  inhibition in vivo at 100 mg/kg: 70.7%

## COc1cc2c(cc1OC)C(CC(=O)Nc1ccccc1)CC2 (centres undefined)
[1]
  inhibition in vivo at 100 mg/kg: 32%
[2]
  inhibition in vivo at 100 mg/kg: 38.9%
[3]
  Activity: 19.83
[4]
  inhibition in vivo at 100 mg/kg: 30%
[5]
  inhibition in vivo at 100 mg/kg: 37.5%
[6]
  inhibition in vivo at 100 mg/kg: 36.2%
[7]
  inhibition in vivo at 100 mg/kg: 31.2%
[8]
  inhibition in vivo at 100 mg/kg: 42.8%

## COc1cc2c(cc1OC)C(CC(=O)Nc1ccc(NC(C)=O)cc1)CC2 (centres undefined)
[1]
  inhibition in vivo at 100 mg/kg: 18%
[2]
  inhibition in vivo at 100 mg/kg: 24.1%
[3]
  Activity: 24
[4]
  inhibition in vivo at 100 mg/kg: 33.3%
[5]
  inhibition in vivo at 100 mg/kg: 22.7%
[6]
  inhibition in vivo at 100 mg/kg: 23.2%
[7]
  inhibition in vivo at 100 mg/kg: 25%
[8]
  inhibition in vivo at 100 mg/kg: 30.8%

## COc1cc2c(cc1OC)C(CC(=O)Nc1ccccc1C)CC2 (centres undefined)
[1]
  inhibition in vivo at 100 mg/kg: 18%
[2]
  inhibition in vivo at 100 mg/kg: 25.9%
[3]
  Activity: 24.3
[4]
  inhibition in vivo at 100 mg/kg: 23.3%
[5]
  inhibition in vivo at 100 mg/kg: 25%
[6]
  inhibition in vivo at 100 mg/kg: 26.1%
[7]
  inhibition in vivo at 100 mg/kg: 21.9%
[8]
  inhibition in vivo at 100 mg/kg: 30%

## COc1cc2c(cc1OC)C(CC(=O)Nc1ccc(Br)cc1)CC2 (centres undefined)
[1]
  inhibition in vivo at 100 mg/kg: 40%
[2]
  inhibition in vivo at 100 mg/kg: 46.3%
[3]
  Activity: 21.67
[4]
  inhibition in vivo at 100 mg/kg: 66.7%
[5]
  inhibition in vivo at 100 mg/kg: 40.6%
[6]
  inhibition in vivo at 100 mg/kg: 43.5%
[7]
  inhibition in vivo at 100 mg/kg: 50%
[8]
  inhibition in vivo at 100 mg/kg: 37.5%

## COc1cc2c(cc1OC)C(CC(=O)O)CC2 (centres undefined)
[1]
  inhibition in vivo at 100 mg/kg: 24%
[2]
  inhibition in vivo at 100 mg/kg: 20.4%
[3]
  Activity: 19.41
[4]
  inhibition in vivo at 100 mg/kg: 26.7%
[5]
  inhibition in vivo at 100 mg/kg: 23.9%
[6]
  inhibition in vivo at 100 mg/kg: 27.5%
[7]
  inhibition in vivo at 100 mg/kg: 18.8%
[8]
  inhibition in vivo at 100 mg/kg: 44%

## COc1ccccc1NC(=O)CC1CCc2cc(OC)c(OC)cc21 (centres undefined)
[1]
  inhibition in vivo at 100 mg/kg: 16%
[2]
  inhibition in vivo at 100 mg/kg: 24.1%
[3]
  Activity: 26.17
[4]
  inhibition in vivo at 100 mg/kg: 30%
[5]
  inhibition in vivo at 100 mg/kg: 23.4%
[6]
  inhibition in vivo at 100 mg/kg: 21.7%
[7]
  inhibition in vivo at 100 mg/kg: 28.1%
[8]
  inhibition in vivo at 100 mg/kg: 24.5%

Source: ChEMBL document CHEMBL1138278, “Aromatic amide derivatives of 5,6-dimethoxy-2,3-dihydro-1H-inden(-1-yl)acetic acid as anti-inflammatory agents free of ulcerogenic liability” (Bioorg Med Chem Lett, 2007)
